Measurements published in ChEMBL document CHEMBL3286203, “Reactive oxygen species (ROS) inducible DNA cross-linking agents and their effect on cancer cells and normal lymphocytes” (J Med Chem, 2014).
The source made the active and inactive calls. The calls are words filed in the database; no cut-off is given here.

Legend:
NCI-H460 = assay: Cytotoxicity against human NCI-H460 cells assessed as growth inhibition at 10 uM after 48 hrs by SRB assay; format: functional, cell-based
How it was run: (§1)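 Single-dose screen run by the NCI Developmental Therapeutics Program (NCI-60). Cells were grown in RPMI 1640 with 5% fetal bovine serum and 2 mM L-glutamine. They were plated at 5000–40 000 cells/well, depending on doubling time. Each line was run in two plates and exposed to 10 μM drug for 48 h at 37 °C, 5% CO2, 100% humidity. Read-out was growth percent.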

SK-MEL-28 = assay: Cytotoxicity against human SK-MEL-28 cells assessed as growth inhibition at 10 uM after 48 hrs by SRB assay; format: functional, cell-based; how it was run: as §1
MCF7 = assay: Cytotoxicity against human MCF7 cells assessed as growth inhibition at 10 uM after 48 hrs by SRB assay; format: functional, cell-based; how it was run: as §1
RPMI-8226 = assay: Cytotoxicity against human RPMI8226 cells assessed as growth inhibition at 10 uM after 48 hrs by SRB assay; format: functional, cell-based; how it was run: as §1
CCRF-CEM = assay: Cytotoxicity against human CCRF-CEM cells assessed as growth inhibition at 10 uM after 48 hrs by SRB assay; format: functional, cell-based
How it was run: (§2)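 NCI DTP 60-cell-line screen run at the NCI. Cells were grown in RPMI 1640 with 5% FBS and 2 mM L-glutamine. They were seeded at 5000–40 000 cells/well depending on doubling time and grown in two plates per line. Each was exposed to a single 10 μM dose for 48 h at 37 °C, 5% CO2, 95% air, 100% humidity. Read-out was percent growth.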

SW-620 = assay: Cytotoxicity against human SW620 cells assessed as growth inhibition at 10 uM after 48 hrs by SRB assay; format: functional, cell-based
How it was run: (§3)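 NCI-60 DTP human tumour line screen. Cells grown in RPMI 1640 with 5% fetal bovine serum and 2 mM L-glutamine, plated at 5000–40 000 cells/well according to doubling time. Single dose of 10 μM for 48 h at 37 °C, 5% CO2, 95% air, 100% humidity, two plates per line. Read-out is growth percent.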

MDA-MB-468 = assay: Cytotoxicity against human MDA-MB-468 cells assessed as growth inhibition at 10 uM after 48 hrs by SRB assay; format: functional, cell-based; how it was run: as §1
DU-145 = assay: Cytotoxicity against human DU145 cells assessed as growth inhibition at 10 uM after 48 hrs by SRB assay; format: functional, cell-based; how it was run: as §2
NCI-H522 = assay: Cytotoxicity against human NCI-H522 cells assessed as growth inhibition at 10 uM after 48 hrs by SRB assay; format: functional, cell-based; how it was run: as §1
HOP-62 = assay: Cytotoxicity against human HOP62 cells assessed as growth inhibition at 10 uM after 48 hrs by SRB assay; format: functional, cell-based; how it was run: as §2
SF-539 = assay: Cytotoxicity against human SF539 cells assessed as growth inhibition at 10 uM after 48 hrs by SRB assay; format: functional, cell-based; how it was run: as §1
NCI-H322M = assay: Cytotoxicity against human NCI-H322M cells assessed as growth inhibition at 10 uM after 48 hrs by SRB assay; format: functional, cell-based; how it was run: as §1
HL-60(TB) = assay: Cytotoxicity against human HL-60(TB) cells assessed as growth inhibition at 10 uM after 48 hrs by SRB assay; format: functional, cell-based; how it was run: as §2
MOLT-4 = assay: Cytotoxicity against human MOLT4 cells assessed as growth inhibition at 10 uM after 48 hrs by SRB assay; format: functional, cell-based; how it was run: as §1
MDA-MB-231 = assay: Cytotoxicity against human MDA-MB-231 cells assessed as growth inhibition at 10 uM after 48 hrs by SRB assay; format: functional, cell-based; how it was run: as §1
RXF 393 = assay: Cytotoxicity against human RXF393 cells assessed as growth inhibition at 10 uM after 48 hrs by SRB assay; format: functional, cell-based; how it was run: as §1
HOP-92 = assay: Cytotoxicity against human HOP92 cells assessed as growth inhibition at 10 uM after 48 hrs by SRB assay; format: functional, cell-based; how it was run: as §2
EKVX = assay: Cytotoxicity against human EKVX cells assessed as growth inhibition at 10 uM after 48 hrs by SRB assay; format: functional, cell-based; how it was run: as §2
HCC 2998 = assay: Cytotoxicity against human HCC2998 cells assessed as growth inhibition at 10 uM after 48 hrs by SRB assay; format: functional, cell-based; how it was run: as §2
UO-31 = assay: Cytotoxicity against human UO31 cells assessed as growth inhibition at 10 uM after 48 hrs by SRB assay; format: functional, cell-based; how it was run: as §3
786-0 = assay: Cytotoxicity against human 786-0 cells assessed as growth inhibition at 10 uM after 48 hrs by SRB assay; format: functional, cell-based; how it was run: as §2
ACHN = assay: Cytotoxicity against human ACHN cells assessed as growth inhibition at 10 uM after 48 hrs by SRB assay; format: functional, cell-based; how it was run: as §2
SK-MEL-5 = assay: Cytotoxicity against human SK-MEL-5 cells assessed as growth inhibition at 10 uM after 48 hrs by SRB assay; format: functional, cell-based; how it was run: as §1
SNB-19 = assay: Cytotoxicity against human SNB19 cells assessed as growth inhibition at 10 uM after 48 hrs by SRB assay; format: functional, cell-based; how it was run: as §3
SF-295 = assay: Cytotoxicity against human SF295 cells assessed as growth inhibition at 10 uM after 48 hrs by SRB assay; format: functional, cell-based; how it was run: as §1
OVCAR-5 = assay: Cytotoxicity against human OVCAR5 cells assessed as growth inhibition at 10 uM after 48 hrs by SRB assay; format: functional, cell-based; how it was run: as §1
NCI-H23 = assay: Cytotoxicity against human NCI-H23 cells assessed as growth inhibition at 10 uM after 48 hrs by SRB assay; format: functional, cell-based; how it was run: as §1
PC-3 = assay: Cytotoxicity against human PC3 cells assessed as growth inhibition at 10 uM after 48 hrs by SRB assay; format: functional, cell-based; how it was run: as §1
LOX IMVI = assay: Cytotoxicity against human LOXIMVI cells assessed as growth inhibition at 10 uM after 48 hrs by SRB assay; format: functional, cell-based; how it was run: as §2
CAKI-1 = assay: Cytotoxicity against human Caki1 cells assessed as growth inhibition at 10 uM after 48 hrs by SRB assay; format: functional, cell-based; how it was run: as §2
IGROV-1 = assay: Cytotoxicity against human IGROV1 cells assessed as growth inhibition at 10 uM after 48 hrs by SRB assay; format: functional, cell-based; how it was run: as §2
[1] = Induction of [32P]-labeled 49-mer oligonucleotide duplex DNA 12 with GNC sequence at terminus (unknown origin) interstrand cross-linking at 1 mM after 16 hrs by PAGE in presence of H2O2
How it was run: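 32P-labelled 12a (1.0 μM) annealed with 1.5 equiv of 12b in 10 mM potassium phosphate pH 7 / 100 mM NaCl (65 °C for 3 min, then slow cooling). Duplex incubated with compound (final 1 μM–5 mM), with or without H2O2, in NaCl and potassium phosphate pH 8 at room temperature for 16 h. Quenched in formamide; 20% denaturing PAGE.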

NCI-H226 = assay: Cytotoxicity against human NCI-H226 cells assessed as growth inhibition at 10 uM after 48 hrs by SRB assay; format: functional, cell-based; how it was run: as §1
U-251 = assay: Cytotoxicity against human U251 cells assessed as growth inhibition at 10 uM after 48 hrs by SRB assay; format: functional, cell-based; how it was run: as §3
UACC-62 = assay: Cytotoxicity against human UACC62 cells assessed as growth inhibition at 10 uM after 48 hrs by SRB assay; format: functional, cell-based; how it was run: as §3
A498 = assay: Cytotoxicity against human A498 cells assessed as growth inhibition at 10 uM after 48 hrs by SRB assay; format: functional, cell-based; how it was run: as §2

| Structure (SMILES) | growth inhibition (GI) (NCI-H460) | growth inhibition (GI) (SK-MEL-28) | growth inhibition (GI) (MCF7) | growth inhibition (GI) (RPMI-8226) | growth inhibition (GI) (CCRF-CEM) | growth inhibition (GI) (SW-620) | growth inhibition (GI) (MDA-MB-468) | growth inhibition (GI) (DU-145) | growth inhibition (GI) (NCI-H522) | growth inhibition (GI) (HOP-62) | growth inhibition (GI) (SF-539) | growth inhibition (GI) (NCI-H322M) | growth inhibition (GI) (HL-60(TB)) | growth inhibition (GI) (MOLT-4) | growth inhibition (GI) (MDA-MB-231) | growth inhibition (GI) (RXF 393) | growth inhibition (GI) (HOP-92) | growth inhibition (GI) (EKVX) | growth inhibition (GI) (HCC 2998) | growth inhibition (GI) (UO-31) | other results |
| --- | --- | --- | --- | --- | --- | --- | --- | --- | --- | --- | --- | --- | --- | --- | --- | --- | --- | --- | --- | --- | --- |
| CC1(C)OB(c2ccc(COC(=O)N(CCCl)CCCl)cc2)OC1(C)C | inactive | inactive | inactive | inactive | inactive | inactive | inactive | inactive | inactive | inactive | inactive | inactive | inactive | inactive | inactive | inactive | inactive | inactive | inactive | inactive | growth inhibition (GI) (786-0): inactive; growth inhibition (GI) (ACHN): inactive; growth inhibition (GI) (SK-MEL-5): inactive; growth inhibition (GI) (SNB-19): inactive; growth inhibition (GI) (SF-295): inactive; growth inhibition (GI) (OVCAR-5): inactive; growth inhibition (GI) (NCI-H23): inactive; growth inhibition (GI) (PC-3): inactive; growth inhibition (GI) (LOX IMVI): inactive; growth inhibition (GI) (CAKI-1): inactive; growth inhibition (GI) (IGROV-1): inactive; Activity [1]: inactive; growth inhibition (GI) (NCI-H226): inactive; growth inhibition (GI) (U-251): inactive; growth inhibition (GI) (UACC-62): inactive; growth inhibition (GI) (A498): inactive |
| CC1(C)OB(c2ccc(N(CCCl)CCOS(C)(=O)=O)cc2)OC1(C)C | Active | Active | Active | Active | Active | Active | Active | Active | Active | Active | Active | Active | Active | Active | Active | Active | Active | Active | Active | Active | growth inhibition (GI) (786-0): Active; growth inhibition (GI) (ACHN): Active; growth inhibition (GI) (SK-MEL-5): Active; growth inhibition (GI) (SNB-19): Active; growth inhibition (GI) (SF-295): Active; growth inhibition (GI) (OVCAR-5): Active; growth inhibition (GI) (NCI-H23): Active; growth inhibition (GI) (PC-3): Active; growth inhibition (GI) (LOX IMVI): Active; growth inhibition (GI) (CAKI-1): Active; growth inhibition (GI) (IGROV-1): Active; Activity [1]: 37%; growth inhibition (GI) (NCI-H226): Active; growth inhibition (GI) (U-251): Active; growth inhibition (GI) (UACC-62): Active; growth inhibition (GI) (A498): Active |
